Measurements pooled from the literature.
Lines come from different studies, so protocols differ.
Target: Dual specificity protein kinase CLK2 (CLK2, Homo sapiens, UniProt P49760)

Structure (SMILES) | test | conditions | quantity | value
Cn1c2c(c3ccc(Cl)c(Cl)c31)C(C#N)C1(CCN(C(=O)OC(C)(C)C)CC1)NC2=O (racemic) | thermal stability, DSF | 10 µM | ΔTm | -0.3 °C
COc1cccc(CNC(=O)c2nc3scc(COCc4ccc(C(=O)O)cc4)c3c(=O)[nH]2)c1 | cell-free assay, competition with immobilised ligand | 1 µM | remaining binding | 92.4%
CCCS(=O)(=O)Nc1ccc(F)c(C(=O)c2c[nH]c3ncc(-c4ccc(Cl)cc4)cc23)c1F | enzyme activity, inhibitor | 1 µM | inhibition | < 10%
Cn1cnc(Br)c1C1=CN(c2ncnc3[nH]cnc23)CCS1 | enzyme activity, inhibitor, radiometric | 2 µM | inhibition | 97.2%
Cc1cnc(NC2CCOCC2)nc1-n1cnc(C(=O)NC(CN)c2cc(F)cc(Cl)c2)c1 (stereo not shown) | enzyme activity, inhibitor, radiometric | 1 µM | remaining activity | 78%
O=C1Nc2ccc(Cl)cc2C1=Cc1cc(Cl)c(O)c(Cl)c1 | cell-free assay | 0.5 µM | remaining signal | 95.5%
Nc1nc(Nc2ccc(S(N)(=O)=O)cc2)sc1C(=O)c1ccccc1[N+](=O)[O-] | enzyme activity, inhibitor | 0.1 µM | inhibition | 60 to 66%
Cn1cncc1C1=CN(c2ncnc3[nH]cnc23)CCS1 | enzyme activity, inhibitor, radiometric | 2 µM | inhibition | 97.8%
Cc1sc(C(=O)NC2COC2)cc1-n1cc(NC(=O)Nc2c(F)cccc2Cl)cn1 | enzyme activity, inhibitor | 10 µM | remaining activity | 100%
Cn1c2c(c3ccc(Cl)c(Cl)c31)C(C#N)C(C)(C)NC2=O (stereo not shown) | thermal stability, DSF | 10 µM | ΔTm | 3.2 °C
CS(=O)(=O)N1CCCC(NC(=O)[C@H](CCC2CCCCC2)NC(=O)c2ccc(CNC(=O)c3cnc4ccccn34)cc2)C1 (stereo partly shown) | cell-free assay, competition with immobilised ligand | 0.1 µM | remaining binding | 98%
C#Cc1cccc(Nc2ncnc3cc(OCCOC)c(OCCOC)cc23)c1 | cell-free assay | 0.5 µM | remaining signal | 93.4%
COc1ccc2cc(OCC3(C(=O)O)CN(C(=O)c4ccc(F)cc4)C3)ccc2c1 | cell-free assay, competition with immobilised ligand | 1 µM | remaining binding | 100%
CCC1(CC)NC(=O)c2c(c3ccc(Cl)c(Cl)c3n2C)C1C#N (stereo not shown) | thermal stability, DSF | 10 µM | ΔTm | 1.3 °C
O=C(NCc1ncc(C(F)(F)F)cc1Cl)c1ccc2c(c1)C1(CCS(=O)(=O)CC1)[C@@H](C1CC1)N2S(=O)(=O)c1ccc(F)cc1 | cell-free assay, competition with immobilised ligand | 1 µM | remaining binding | 82%
Cn1c2c(Cl)c(Cl)ccc2c2cc(N)[nH]c(=O)c21 | thermal stability, DSF | 10 µM | ΔTm | 1.3 °C
Cc1ccc(NC(=O)c2ccc(CN3CCN(C)CC3)cc2)cc1Nc1nc(-c2cccnc2)cs1 | cell-free assay | 0.5 µM | remaining signal | 86%
COc1cc2ncnc(Nc3ccc(Oc4ccccc4)c(C)c3C)c2cc1OC | enzyme activity, inhibitor | 1 µM | inhibition | 3%
CC(C1CC1)n1cnc2c(NCc3cccc(C(F)(F)F)c3)nc(NCCN(C)C)nc21 (stereo not shown) | enzyme activity, inhibitor | 5 µM | inhibition | > 50%

Structure (SMILES) | test | conditions | quantity | value
COc1cc(Nc2cnc(C#N)c(O[C@H](C)CN(C)C)n2)ncc1-c1cnn(C)c1 | enzyme activity, inhibitor, radiometric | 1 µM | remaining activity | 95%
c1ccc(CNc2nc(N3CCOc4ccccc43)nc3c2CCCC3)cc1 | target engagement in cells, inhibitor, chemoproteomics | 20 mM | inhibition | -5.9%
CCN1CCC2(CC1)NC(=O)c1c(c3ccc(Cl)c(Cl)c3n1C)C2C#N (racemic) | thermal stability, DSF | 10 µM | ΔTm | 1.4 °C
CC/C(=N\NC(=O)NCc1cccc(O)c1)c1ccc(O)c(C)c1O | enzyme activity, inhibitor | 0.1 µM | inhibition | 1.6%
O=C(CSc1nc2nccnc2c(=O)n1CCc1ccccc1)Nc1nccs1 | enzyme activity, inhibitor | 10 µM | inhibition | 15%
CCN(CC)c1ccc(C2=NNC(=O)CC2C)cc1[N+](=O)[O-] (stereo not shown) | enzyme activity, inhibitor | 10 µM | remaining activity | 96%
CC(=O)Nc1c(C(C)=O)c(=O)n(C)c2nc(-c3ccc(Cl)cc3Cl)c(-c3ccc(Cl)cc3)cc12 | cell-free assay, competition with immobilised ligand | 1 µM | remaining binding | 100%
CC(C)(C)c1nc2c(s1)c1nc(N)ncc1c1ccc(NS(=O)(=O)c3c(F)cccc3F)c(F)c12 | enzyme activity, inhibitor, radiometric | 1 µM | remaining activity | 90%
CCCOc1ccc(OC)c(F)c1C(=O)c1ccc(C(=O)N[C@@H]2CNC[C@H]2NC(=O)c2ccc3[nH]ncc3c2)cc1 | enzyme activity, inhibitor | 10 µM | remaining activity | 36%
N#CCCc1ccc2c(c1)-c1[nH]c3ccc([N+](=O)[O-])cc3c1CC(=O)N2 | cell-free assay | 0.5 µM | remaining signal | 104%
CCCOc1ccc([C@H]2[C@H](C(=O)O)[C@@H](c3ccc4c(c3)OCO4)CN2CC(=O)Nc2c(CC)cccc2CC)cc1 | cell-free assay, competition with immobilised ligand | 1 µM | remaining binding | 91%
Cn1c(=O)n(-c2ccc(C(C)(C)C#N)cc2)c2c3cc(-c4cnc5ccccc5c4)ccc3ncc21 | enzyme activity, inhibitor | 10 µM | remaining activity | 53%
CCCCNc1ncc2c(-c3ccc(F)cc3)nn(C[C@H]3CC[C@H](N)CC3)c2n1 | target engagement in cells, inhibitor, chemoproteomics | 20 mM | inhibition | 46.4%
Nc1ncnc2occ(-c3ccc(NC(=O)Nc4cc(C(F)(F)F)ccc4F)cc3)c12 | cell-free assay, inhibitor | 20 µM | remaining signal | 23%
O=S(=O)(NC1CCC(c2cc(F)ccc2F)(S(=O)(=O)c2ccc(Cl)cc2)CC1)C(F)(F)F (stereo not shown) | cell-free assay, competition with immobilised ligand | 1 µM | remaining binding | 100%
FC(F)(F)Oc1cccc(-c2cnc3ccc(-c4ccncc4)nn23)c1 | enzyme activity, inhibitor, radiometric | 1 µM | activity vs control | 0.675%
CS(=O)(=O)NCC[C@H](NC(=O)c1cncc2c1cnn2-c1ccc(F)cc1)c1ccnc(S(C)(=O)=O)c1 | cell-free assay, competition with immobilised ligand | 1 µM | remaining binding | 100%
CN(C)C1CCN(CC#Cc2nn(C3CCCC3)c3nc(NCc4ccccc4)ncc23)C1 (stereo not shown) | enzyme activity, inhibitor, FRET | 1 µM | inhibition | 11%
